In ChEMBL document CHEMBL4028901, “Novel Antitubercular 6-Dialkylaminopyrimidine Carboxamides from Phenotypic Whole-Cell High Throughput Screening of a SoftFocus Library: Structure-Activity Relationship and Target Identification Studies” (J Med Chem, 2017):
≈ marks a conversion by molar mass, not a printed value.

What was measured:
[1] = tested on: Mycobacterium tuberculosis; experiment: Antibacterial activity against Mycobacterium tuberculosis […] SAWC1125 grown in middlebrook 7H9 medium measured on day 7 and 14 by MABA assay; assay type: functional; settings: 168 h
Summary of the method: (§1)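 Clinical M. tuberculosis strains tested by broth microdilution in 7H9 medium. On days 7 and 14, Alamar Blue added and plates reincubated 24 h at 37 °C. Colour read by eye (blue means no growth, pink means growth). MIC90 is the lowest concentration with no colour change.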

Mus musculus [2] = experiment: Volume of distribution in C57/BL6 mouse at 5 mg/kg, iv measured up to 24 hrs post dose by LC-MS/MS analysis; assay type: ADME, organism-based; settings: in vivo
Summary of the method: (§2)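 Male mice, 3 animals, not fasted, given an IV bolus in 10% DMSO, 50% propylene glycol/ethanol (4:1) and 40% polyethylene glycol or water. Blood sampled into heparinised tubes at 0.17, 0.5, 1, 3, 5, 8, 12 and 24 h, stored frozen, precipitated with ice-cold acetonitrile. Measured by LC-MS/MS with internal standards against blood-matrix calibration standards.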

[3] = tested on: Mycobacterium tuberculosis; experiment: Antibacterial activity against Mycobacterium tuberculosis […] SAWC3933 grown in middlebrook 7H9 medium measured on day 7 and 14 by MABA assay; assay type: functional; settings: 168 h; summary of the method: as §1
Mus musculus [4] = experiment: Apparent elimination half life in C57/BL6 mouse at 20 mg/kg, po measured up to 24 hrs post dose by LC-MS/MS analysis; assay type: ADME, organism-based; settings: in vivo
Summary of the method: (§3)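 Male mice, 3 per route, not fasted, free access to water. Oral dose given as aqueous suspension in 0.5% (w/v) hydroxypropyl methylcellulose with 0.4% (v/v) Tween 80. Blood drawn into heparinised tubes at 0.5, 1, 3, 5, 8, 12 and 24 h, kept below -15 °C, protein-precipitated with ice-cold acetonitrile. Quantified by LC-MS/MS against standards made in drug-free mouse blood.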

[5] = Kinetic solubility of the compound in pH 7.4 solution at 10 to 220 uM after 2 hrs by shake flask method; assay type: physicochemical; settings: buffer, pH 7.4, 2 h, 220 µM
Plasma = experiment: Fraction unbound in human plasma at 5 uM pre-incubated for 1 hr by ultra-centrifugation and LC-MS/MS method; assay type: ADME, cell-free
Summary of the method: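 Pooled human plasma spiked to 5 μM and pre-incubated 1 h at 37 °C. Duplicate aliquots ultracentrifuged 4 h at 37 °C; an unspun aliquot served as the total sample. Analyte measured by LC-MS/MS.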

Liver [6] = experiment: Metabolic stability in human liver microsomes assessed as compound remaining at 0.1 uM after 30 mins by LC-MS/MS analysis; assay type: ADME, microsome; settings: 0.5 h
Summary of the method: (§4)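 Compound at 0.1 μM incubated in duplicate with mouse, rat or pooled human liver microsomes (0.4 mg/mL) at 37 °C. Run with and without 1 mM NADPH, sampled at predetermined time points.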

Mus musculus [7] = experiment: Apparent elimination half life in C57/BL6 mouse at 5 mg/kg, iv measured up to 24 hrs post dose by LC-MS/MS analysis; assay type: ADME, organism-based; settings: in vivo; summary of the method: as §2
[8] = Lipophilicity, log P of the compound at 100 uM at pH 7.4 after 3 hrs by shake-flask method; assay type: physicochemical; settings: buffer
Summary of the method: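 Shake-flask method run in triplicate. A 10 mM stock was spiked into a 1:1 mixture of phosphate buffer (pH 7.4) and n-octanol, then shaken at 1500 rpm on an orbital shaker for 3 h at room temperature.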

Mus musculus [9] = experiment: AUC (0 to infinity) in C57/BL6 mouse at 5 mg/kg, iv measured up to 24 hrs post dose by LC-MS/MS analysis; assay type: ADME, organism-based; parameters: dose 5 mg/kg, route intravenous, time infinity; settings: in vivo; summary of the method: as §2
[10] = tested on: Mycobacterium tuberculosis; experiment: Antibacterial activity against Mycobacterium tuberculosis […] SAWC3388 grown in middlebrook 7H9 medium measured on day 7 and 14 by MABA assay; assay type: functional; settings: 168 h; summary of the method: as §1
Liver [11] = experiment: Metabolic stability in mouse liver microsomes assessed as compound remaining at 0.1 uM after 30 mins by LC-MS/MS analysis; assay type: ADME, microsome; settings: 0.5 h; summary of the method: as §4
[12] = tested on: Mycobacterium tuberculosis; experiment: Antibacterial activity against Mycobacterium tuberculosis H37RvMA grown in GAST/Fe medium measured 7 to 14 days post inoculation by broth microdilution method; assay type: functional
Summary of the method: (§5)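 H37RvMa grown to OD600 0.6–0.7, diluted 1:100 in GAST/Fe. Compounds two-fold serially diluted from a top concentration of 640 μM, in duplicate. Incubated at 37 °C with humidification.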

Mus musculus [13] = experiment: AUC (0 to infinity) in C57/BL6 mouse at 20 mg/kg, po measured up to 24 hrs post dose by LC-MS/MS analysis; assay type: ADME, organism-based; parameters: dose 20 mg/kg, route oral, time infinity; settings: in vivo; summary of the method: as §3
[14] = tested on: Mycobacterium tuberculosis; experiment: Antibacterial activity against Mycobacterium tuberculosis […] SAWC3385 grown in middlebrook 7H9 medium measured on day 7 and 14 by MABA assay; assay type: functional; settings: 168 h; summary of the method: as §1
Mus musculus [15] = experiment: Cmax in C57/BL6 mouse at 20 mg/kg, po measured up to 24 hrs post dose by LC-MS/MS analysis; assay type: ADME, organism-based; parameters: dose 20 mg/kg, route oral; settings: in vivo; summary of the method: as §3
Mus musculus [16] = experiment: Oral bioavailability in C57/BL6 mouse at 20 mg/kg measured up to 24 hrs post dose by LC-MS/MS analysis; assay type: ADME, organism-based; settings: in vivo; summary of the method: as §3
Mus musculus [17] = experiment: Tmax in C57/BL6 mouse at 20 mg/kg, po measured up to 24 hrs post dose by LC-MS/MS analysis; assay type: ADME, organism-based; settings: in vivo; summary of the method: as §3
[18] = tested on: Mycobacterium tuberculosis; experiment: Antibacterial activity against Mycobacterium tuberculosis H37RvMA grown in 7H9/ADC medium measured 7 to 14 days post inoculation by broth microdilution method; assay type: functional
Vero = experiment: Cytotoxicity against African green monkey Vero cells assessed as reduction in cell viability by MTT assay; assay type: cell-based; settings: Chlorocebus sabaeus
Summary of the method: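 MTT assay in Vero cells, samples in triplicate on one occasion. Stocks at 20 mg/mL in DMSO, diluted in complete medium as 10-fold serial dilutions over 6 concentrations. Emetine used as reference. IC50 derived by non-linear dose-response curve fitting.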

[19] = Kinetic solubility of the compound in fasted-state simulated intestinal fluid at 10 to 220 uM at pH 6.5 after 2 hrs by shake flask method; assay type: physicochemical; settings: read-out: Kinetic_solubility
Summary of the method: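 Miniaturised shake flask. 10 mM DMSO stocks spiked 1:50 into duplicate FaSSIF (pH 6.5), 2% final DMSO. Shaken 2 h at 25 °C, filtered, analysed by HPLC-DAD against calibration standards (10–220 μM).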

[20] = tested on: Mycobacterium tuberculosis; experiment: Antibacterial activity against Mycobacterium tuberculosis […] SAWC3906 grown in middlebrook 7H9 medium measured on day 7 and 14 by MABA assay; assay type: functional; settings: 168 h; summary of the method: as §1
Liver [21] = experiment: Metabolic stability in rat liver microsomes assessed as compound remaining at 0.1 uM after 30 mins by LC-MS/MS analysis; assay type: ADME, microsome; settings: 0.5 h; summary of the method: as §4
[22] = tested on: Mycobacterium tuberculosis; experiment: Antibacterial activity against Mycobacterium tuberculosis […] SAWC3200 grown in middlebrook 7H9 medium measured on day 7 and 14 by MABA assay; assay type: functional; settings: 168 h; summary of the method: as §1
[23] = tested on: Mycobacterium tuberculosis; experiment: Antibacterial activity against wild type Mycobacterium tuberculosis H37Rv grown in GAST/Fe medium measured on day 14 post inoculation by broth microdilution method; assay type: functional; settings: 336 h; summary of the method: as §5
[24] = tested on: Mycobacterium tuberculosis; experiment: Antibacterial activity against Mycobacterium tuberculosis H37Rv grown in middlebrook 7H9 medium measured on day 7 and 14 by MABA assay; assay type: functional; settings: 168 h
Liver [25] = experiment: Drug metabolism in BALB mouse liver microsomes assessed as cleavage of amide bound on RHS at 10 uM after 1 hr by LC-MS/MS analysis; assay type: ADME, microsome
Summary of the method: (§6)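 Incubation at 37 °C for 1 h with shaking in 100 mM phosphate buffer pH 7.4, 1 mg/ml microsomes, 5 mM MgCl2 and 1 mM NADPH. Ice-cold acetonitrile precipitation, filtration, then LC-MS/MS. Controls: unincubated sample, and samples lacking NADPH or lacking microsomes; propranolol 10 μM as positive control. Metabolites found by comparing T60 with T0 and no-NADPH chromatograms, with product ion spectra of [M+H]+ compared against parent and synthetic standards where available.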

Liver [26] = experiment: Drug metabolism in BALB mouse liver microsomes assessed as N-demethylation on LHS at 10 uM after 1 hr by LC-MS/MS analysis; assay type: ADME, microsome; summary of the method: as §6
[27] = tested on: Mycobacterium tuberculosis; experiment: Antibacterial activity against cytochrome bd oxidase knockout GFP-fused Mycobacterium tuberculosis H37RvMA grown in GAST/Fe medium measured on day 7 and day 14 post inoculation by fluorescence plate reader assay; assay type: functional
[28] = tested on: Mycobacterium tuberculosis; experiment: Antibacterial activity against cytochrome bd oxidase knockout GFP-fused Mycobacterium tuberculosis H37RvMA grown in 7H9/GLU/ADC medium measured on day 7 and day 14 post inoculation by fluorescence plate reader assay; assay type: functional; settings: Mycobacterium tuberculosis, H37RvMA; read-out: MIC99

Structure (SMILES)	MIC90 [1]	Vd (Mus musculus [2])	MIC90 [3]	betat1/2(app) (Mus musculus [4])	Kinetic_solubility [5]	Fu (Plasma)	Stability (Liver [6])	betat1/2(app) (Mus musculus [7])	logD at 3 h, 100 µM [8]	AUC (Mus musculus [9])	MIC90 [10]	Stability (Liver [11])	MIC99 [12]	AUC (Mus musculus [13])	MIC90 [14]	Cmax (Mus musculus [15])	MIC99 [18]	IC50 (Vero)	solubility kinetic at 2 h [19]	Stability (Liver [21])	other results
CN(Cc1ccc(C(F)(F)F)nc1)c1cc(C(=O)Nc2nncs2)ncn1	2.5 µM (≈ 0.988 µg/mL)	1.7 L/kg	10 to 20 µM (≈ 3.95 to 7.91 µg/mL)	3 h	191 µM	0.32%	100%	3 h	1.4	2106 µM·min	10 µM (≈ 3.95 µg/mL)	78%	5 µM (≈ 1.98 µg/mL)	5614 µM·min	10 µM (≈ 3.95 µg/mL)	10800 nM	50 µM (≈ 19.8 µg/mL)	28 µM	195 µM (≈ 77.1 µg/mL)	88%	F (Mus musculus [16]): 67%; Tmax (Mus musculus [17]): 1 h; MIC90 [20]: 2.5 to 5 µM (≈ 0.988 to 1.98 µg/mL); MIC90 [22]: 2.5 to 5 µM (≈ 0.988 to 1.98 µg/mL)
CC(C)Oc1ccc(NC(=O)c2cc(N(C)Cc3ccc(F)cc3)ncn2)cc1	2.5 µM (≈ 0.986 µg/mL)	–	2.5 µM (≈ 0.986 µg/mL)	–	–	0.04%	64%	–	5	–	0.31 µM (≈ 0.122 µg/mL)	37%	1.2 µM (≈ 0.473 µg/mL)	–	0.31 µM (≈ 0.122 µg/mL)	–	5 µM (≈ 1.97 µg/mL)	254 µM	< 5 µM	43%	MIC99 [23]: 1.25 to 5 µM (≈ 0.493 to 1.97 µg/mL); MIC90 [24]: 1.25 µM (≈ 0.493 µg/mL); MIC90 [20]: 0.31 µM (≈ 0.122 µg/mL); MIC90 [22]: < 0.08 µM
CN(Cc1ccc(C(F)(F)F)cc1)c1cc(C(=O)Nc2ccccc2)ncn1	–	4.3 L/kg	–	8.7 h	< 5 µM	0.11%	55%	4.6 h	5	1224 µM·min	–	60%	5 µM (≈ 1.93 µg/mL)	1334 µM·min	–	2200 nM	5 µM (≈ 1.93 µg/mL)	258 µM	5 µM (≈ 1.93 µg/mL)	87%	Drug metabolism (Liver [25]): Metabolite_Detected; F (Mus musculus [16]): 28%; Drug metabolism (Liver [26]): Metabolite_Detected; Tmax (Mus musculus [17]): 1 h
CN(Cc1cccnc1)c1cc(C(=O)Nc2ccccc2)ncn1	–	–	–	–	150 µM	–	–	–	–	–	–	–	–	–	–	–	–	–	–	–	MIC99 [27]: 37 µM (≈ 11.8 µg/mL); MIC99 [28]: 48 µM (≈ 15.3 µg/mL)
CN(Cc1ccc(F)cc1)c1cc(C(=O)Nc2nncs2)ncn1	< 0.08 µM	4.8 L/kg	0.625 µM (≈ 0.215 µg/mL)	4.4 h	128 µM	0.01%	67%	5.1 h	2	1329 µM·min	0.15 µM (≈ 0.0517 µg/mL)	74%	4.7 µM (≈ 1.62 µg/mL)	1022 µM·min	< 0.08 µM	2580 nM	12.5 µM (≈ 4.3 µg/mL)	21.9 µM	< 5 µM	65%	Drug metabolism (Liver [25]): Metabolite_Detected; MIC99 [23]: 5 µM (≈ 1.72 µg/mL); MIC90 [24]: 2.5 µM (≈ 0.861 µg/mL); F (Mus musculus [16]): 19%; Drug metabolism (Liver [26]): Metabolite_Detected; Tmax (Mus musculus [17]): 1 h; MIC90 [20]: < 0.08 µM; MIC90 [22]: < 0.08 µM
